Assay results as given in ChEMBL document CHEMBL1926573, “Synthesis, antiproliferative activity and genotoxicity of novel anthracene-containing aminophosphonates and a new anthracene-derived Schiff base” (Bioorg Med Chem, 2012).
In brackets after ≈: the same amount, converted by molar mass. Activity calls are given as the source filed them. The calls are words filed in the database; no cut-off is given here.

Tests used:
HBL-100 [1] = test: Cytotoxicity against human HBL100 cells after 24 hrs by MTT assay; type: functional, cell-based; settings: HBL-100, 24 h
Procedure, shortened: (§1)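 Human tumor lines were grown in RPMI 1640 (MCF-7, HBL-100) or high-glucose DMEM (others) with 10% FCS at 37.5 °C and 5% CO2. Cells were seeded at 1×10^4/well, allowed to adhere 24 h, then exposed 24 h to 1–0.0681 mg/ml (1.47-fold dilutions) from DMSO stock diluted in PBS, with DMSO ≤1%. Doxorubicin was the reference. MTT-formazan was read at 580 nm. IC50 by non-linear regression; mean ± SD of three experiments.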

HeLa = test: Cytotoxicity against human HeLa cells after 24 hrs by MTT assay; type: functional, cell-based; procedure, shortened: as §1
647-V = test: Cytotoxicity against human 647V cells after 24 hrs by MTT assay; type: functional, cell-based; procedure, shortened: as §1
Bone marrow cell [2] = test: Induction of mitosis in ICR mouse bone marrow cells assessed as mitotic index at 10 mg/kg, ip after 48 hrs; type: functional; settings: route intraperitoneal
Procedure, shortened: (§2)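 ICR mice (male and female, 20 ± 1.5 g; 4 males + 4 females per treated group, 10 per control group) given compound ip at 10 or 100 mg/kg; mitomycin C 3.5 mg/kg positive control, 0.9% saline negative control. Colchicine 0.4 mg/kg ip 1 h before femoral marrow harvest at 24 or 48 h. Cells put in 0.075 M KCl (37 °C, 20 min), fixed in methanol–acetic acid 3:1, stained with Giemsa. ≥50 metaphases scored per animal. Mitotic index counted in 1500 cells per animal. Group mean ± SEM, Student's t-test.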

Bone marrow cell [3] = test: Induction of mitosis in ICR mouse bone marrow cells assessed as mitotic index at 100 mg/kg, ip after 48 hrs; type: functional; settings: route intraperitoneal; procedure, shortened: as §2
MDA-MB-231 = test: Cytotoxicity against human MDA-MB-231 cells after 24 hrs by MTT assay; type: functional, cell-based; settings: MDA-MB-231, 24 h; procedure, shortened: as §1
Bone marrow cell [4] = test: Induction of mitosis in ICR mouse bone marrow cells assessed as mitotic index at 10 mg/kg, ip after 24 hrs; type: functional; settings: route intraperitoneal; procedure, shortened: as §2
HepG2 = test: Cytotoxicity against human HepG2 cells after 24 hrs by MTT assay; type: functional, cell-based; settings: HepG2, 24 h; procedure, shortened: as §1
Bone marrow cell [5] = test: Induction of clastogenic effect in ICR mouse bone marrow cells assessed as chromosomal aberration at 100 mg/kg, ip after 48 hrs; type: functional; settings: route intraperitoneal; procedure, shortened: as §2
Bone marrow cell [6] = test: Induction of clastogenic effect in ICR mouse bone marrow cells assessed as chromosomal aberration at 100 mg/kg, ip after 24 hrs; type: functional; settings: route intraperitoneal; procedure, shortened: as §2
Bone marrow cell [7] = test: Induction of clastogenic effect in ICR mouse bone marrow cells assessed as chromosomal aberration at 10 mg/kg, ip after 24 hrs; type: functional; settings: route intraperitoneal; procedure, shortened: as §2
Bone marrow cell [8] = test: Induction of mitosis in ICR mouse bone marrow cells assessed as mitotic index at 100 mg/kg, ip after 24 hrs; type: functional; settings: route intraperitoneal; procedure, shortened: as §2
Bone marrow cell [9] = test: Antiproliferative activity in ICR mouse bone marrow cells assessed as inhibition of cell division at 10 to 100 mg/kg, ip measured after 48 hrs; type: functional, organism-based; procedure, shortened: as §2
MCF7 = test: Cytotoxicity against human MCF7 cells after 24 hrs by MTT assay; type: functional, cell-based; settings: MCF7, 24 h; procedure, shortened: as §1
HT-29 = test: Cytotoxicity against human HT-29 cells after 24 hrs by MTT assay; type: functional, cell-based; settings: HT-29, 24 h; procedure, shortened: as §1
Bone marrow cell [10] = test: Induction of clastogenic effect in ICR mouse bone marrow cells assessed as chromosomal aberration at 10 mg/kg, ip after 48 hrs; type: functional; settings: route intraperitoneal; procedure, shortened: as §2
[11] = Drug uptake in nuclear membrane of human HBL100 cells at non-toxic concentration after 24 hrs by fluorescent microscopic analysis; type: ADME, cell membranes; settings: hbl-100, 24 h
Procedure, shortened: (§3)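 HBL-100 cells were seeded at 1×10^5/ml on diagnostic slides, adhered overnight (37.5 °C, 5% CO2), and exposed 24 h to non-toxic concentrations. Intrinsic anthracene fluorescence was imaged by fluorescence microscopy to locate subcellular distribution.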

[12] = Drug uptake in nuclei of human HBL100 cells at non-toxic concentration after 24 hrs by fluorescent microscopic analysis; type: ADME, cell-based, Nucleus; settings: hbl-100, 24 h; procedure, shortened: as §3
HBL-100 [13] = test: Ratio of Doxorubicin IC50 to compound IC50 for human HBL100 cells after 24 hrs by MTT assay; type: functional
Bone marrow cell [14] = test: Induction of mitosis in ICR mouse bone marrow cells assessed as mitotic index at 3.5 mg/kg, ip after 48 hrs; type: functional; settings: route intraperitoneal; procedure, shortened: as §2
Bone marrow cell [15] = test: Induction of mitosis in ICR mouse bone marrow cells assessed as mitotic index at 3.5 mg/kg, ip after 24 hrs; type: functional; settings: route intraperitoneal; procedure, shortened: as §2
Bone marrow cell [16] = test: Induction of clastogenic effect in ICR mouse bone marrow cells assessed as rearrangement in centromere to centromeric fusion at 3.5 mg/kg, ip after 24 hrs; type: functional; settings: route intraperitoneal; procedure, shortened: as §2
Bone marrow cell [17] = test: Induction of clastogenic effect in ICR mouse bone marrow cells assessed as chromosomal aberration at 3.5 mg/kg, ip after 24 hrs; type: functional; settings: route intraperitoneal; procedure, shortened: as §2
Bone marrow cell [18] = test: Induction of clastogenic effect in ICR mouse bone marrow cells assessed as chromosomal breaks and fragmentation at 3.5 mg/kg, ip after 24 hrs; type: functional; settings: route intraperitoneal; procedure, shortened: as §2
Bone marrow cell [19] = test: Induction of clastogenic effect in ICR mouse bone marrow cells assessed as chromosomal aberration at 3.5 mg/kg, ip after 48 hrs; type: functional; settings: route intraperitoneal; procedure, shortened: as §2
Bone marrow cell [20] = test: Induction of clastogenic effect in ICR mouse bone marrow cells assessed as rearrangement in centromere to centromeric fusion at 10 to 100 mg/kg, ip; type: functional; settings: dose mg/kg 10-100; route intraperitoneal; procedure, shortened: as §2
Bone marrow cell [21] = test: Induction of clastogenic effect in ICR mouse bone marrow cells assessed as chromosomal breaks and fragmentation at 10 to 100 mg/kg, ip; type: functional; settings: dose mg/kg 10-100; route intraperitoneal; procedure, shortened: as §2
[22] = Drug uptake in cytoplasm of human HBL100 cells at non-toxic concentration after 24 hrs by fluorescent microscopic analysis; type: ADME, cell-based; settings: hbl-100, 24 h; procedure, shortened: as §3

SMILES: COP(=O)(OC)C(Nc1ccc(C)cc1)c1c2ccccc2cc2ccccc12 (configuration not stated)
- IC50 (HBL-100 [1]): 20 µg/mL (≈ 49.3 µM)
- IC50 (HeLa): > 2000 µg/mL
- IC50 (647-V): 600 µg/mL (≈ 1480 µM)
- Activity (Bone marrow cell [2]): 15.6 ‰
- Activity (Bone marrow cell [3]): 14.1 ‰
- IC50 (MDA-MB-231): 880 µg/mL (≈ 2170 µM)
- Activity (Bone marrow cell [4]): 12.6 ‰
- IC50 (HepG2): 830 µg/mL (≈ 2050 µM)
- Activity (Bone marrow cell [5]): 6%
- Activity (Bone marrow cell [6]): 5.5%
- Activity (Bone marrow cell [7]): 4%
- Activity (Bone marrow cell [8]): 12 ‰
- Activity (Bone marrow cell [9]): inactive
- IC50 (MCF7): 450 µg/mL (≈ 1110 µM)
- IC50 (HT-29): > 2000 µg/mL
- Activity (Bone marrow cell [10]): 4.75%

SMILES: CCOP(=O)(OCC)C(Nc1ccc(C)cc1)c1c2ccccc2cc2ccccc12 (configuration not stated)
- IC50 (HBL-100 [1]): 730 µg/mL (≈ 1680 µM)
- IC50 (HeLa): 1940 µg/mL (≈ 4480 µM)
- IC50 (647-V): > 2000 µg/mL
- Activity (Bone marrow cell [2]): 11.9 ‰
- Activity (Bone marrow cell [3]): 11.8 ‰
- IC50 (MDA-MB-231): > 2000 µg/mL
- Activity (Bone marrow cell [4]): 13.4 ‰
- IC50 (HepG2): > 2000 µg/mL
- Activity (Bone marrow cell [5]): 8%
- Drug uptake [11]: Active
- Activity (Bone marrow cell [6]): 8.5%
- Drug uptake [12]: Active
- Activity (Bone marrow cell [7]): 4.75%
- Activity (Bone marrow cell [8]): 16.1 ‰
- IC50 (MCF7): > 2000 µg/mL
- IC50 (HT-29): > 2000 µg/mL
- Activity (Bone marrow cell [10]): 6%

SMILES: C(=N\Cc1ccco1)/c1c2ccccc2cc2ccccc12
- IC50 (HBL-100 [1]): 460 µg/mL (≈ 1610 µM)
- IC50 (HeLa): 360 µg/mL (≈ 1260 µM)
- IC50 (647-V): 80 µg/mL (≈ 280 µM)
- Activity (Bone marrow cell [2]): 10.2 ‰
- Activity (Bone marrow cell [3]): 15.2 ‰
- IC50 (MDA-MB-231): 450 µg/mL (≈ 1580 µM)
- Activity (Bone marrow cell [4]): 11.3 ‰
- IC50 (HepG2): 120 µg/mL (≈ 421 µM)
- Activity (Bone marrow cell [5]): 5.5%
- Activity (Bone marrow cell [6]): 5.5%
- Activity (Bone marrow cell [7]): 4.75%
- Activity (Bone marrow cell [8]): 12.4 ‰
- Activity (Bone marrow cell [9]): inactive
- IC50 (MCF7): 260 µg/mL (≈ 911 µM)
- IC50 (HT-29): 200 µg/mL (≈ 701 µM)
- Activity (Bone marrow cell [10]): 4.43%

SMILES: CCOP(=O)(OCC)C(NCc1ccco1)c1c2ccccc2cc2ccccc12 (configuration not stated)
- IC50 (HBL-100 [1]): 70 µg/mL (≈ 165 µM)
- IC50 (HeLa): 120 µg/mL (≈ 283 µM)
- IC50 (647-V): 70 µg/mL (≈ 165 µM)
- Activity (Bone marrow cell [2]): 10.1 ‰
- IC50 (MDA-MB-231): 70 µg/mL (≈ 165 µM)
- Activity (Bone marrow cell [4]): 15.1 ‰
- IC50 (HepG2): 110 µg/mL (≈ 260 µM)
- Activity (Bone marrow cell [7]): 6.25%
- Ratio IC50 (HBL-100 [13]): 2
- IC50 (MCF7): 100 µg/mL (≈ 236 µM)
- IC50 (HT-29): 110 µg/mL (≈ 260 µM)
- Activity (Bone marrow cell [10]): 4.75%

SMILES: COc1cccc2c1C(=O)c1c(O)c3c(c(O)c1C2=O)C[C@@](O)(C(=O)CO)C[C@@H]3O[C@H]1C[C@H](N)[C@H](O)[C@H](C)O1.Cl [DOXORUBICIN HYDROCHLORIDE]
- IC50 (HBL-100 [1]): 140 µg/mL
- IC50 (HeLa): < 68 µg/mL
- IC50 (647-V): < 68 µg/mL
- IC50 (MDA-MB-231): < 68 µg/mL
- IC50 (HepG2): < 68 µg/mL
- IC50 (MCF7): < 68 µg/mL
- IC50 (HT-29): 580 µg/mL

SMILES: CO[C@@]12[C@H](COC(N)=O)C3=C(C(=O)C(C)=C(N)C3=O)N1C[C@@H]1N[C@@H]12 [MITOMYCIN]
- Activity (Bone marrow cell [14]): 7.29 ‰
- Activity (Bone marrow cell [15]): 5.49 ‰
- Activity (Bone marrow cell [16]): 24.9%
- Activity (Bone marrow cell [17]): 30.5%
- Activity (Bone marrow cell [18]): 75.1%
- Activity (Bone marrow cell [19]): 15.8%

SMILES: Cc1ccc(/N=C/c2c3ccccc3cc3ccccc23)cc1
- IC50 (HBL-100 [1]): 310 µg/mL (≈ 1050 µM)
- IC50 (HeLa): 170 µg/mL (≈ 576 µM)
- IC50 (647-V): 130 µg/mL (≈ 440 µM)
- Activity (Bone marrow cell [20]): 62.17%
- Activity (Bone marrow cell [2]): 8.45 ‰
- Activity (Bone marrow cell [3]): 11.7 ‰
- IC50 (MDA-MB-231): 120 µg/mL (≈ 406 µM)
- Activity (Bone marrow cell [4]): 12.6 ‰
- IC50 (HepG2): 180 µg/mL (≈ 609 µM)
- Activity (Bone marrow cell [5]): 6.5%
- Activity (Bone marrow cell [6]): 6.57%
- Activity (Bone marrow cell [7]): 5.25%
- Activity (Bone marrow cell [8]): 10.7 ‰
- Activity (Bone marrow cell [21]): 35.6%
- Drug uptake [22]: Active
- IC50 (MCF7): 450 µg/mL (≈ 1520 µM)
- IC50 (HT-29): 80 µg/mL (≈ 271 µM)
- Activity (Bone marrow cell [10]): 5%
